Reference: ChEMBL document CHEMBL1128338, “Synthesis and activity of some antimalarial bisquinolines” (J Med Chem, 1995)
pIC50: −log10 of the molar value.

Assays:
Plasmodium falciparum [1] = assay: In vitro inhibition of chloroquine-sensitive Plasmodium falciparum D-10; format: functional, organism-based
Outline: (§1)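 P. falciparum blood-stage cultures plated at c. 1% parasitemia, 2% hematocrit, exposed to a range of drug concentrations (compounds from 30 mM DMSO stocks; final DMSO <0.1%). Incubated 4 days with daily replacement of drug-containing medium. Growth curves run in duplicate; IC50 taken as concentration giving 50% growth inhibition.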

[2] = Resistance index as the ratio of IC50 value against K1 to that of D10 strains.; format: functional
Outline: (§2)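 Ratio of IC50 against the CQ-resistant strain (FAC8 or K1) to IC50 against CQ-sensitive D10. IC50s from 4-day growth assays at c. 1% parasitemia, 2% hematocrit, daily drug-medium replacement, duplicate growth curves.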

[3] = Resistance index as the ratio of IC50 value against FAC8 to that of D10 strains.; format: functional; outline: as §2
Plasmodium falciparum [4] = assay: In vitro inhibition of chloroquine-resistant Plasmodium falciparum FAC8; format: functional, organism-based; outline: as §1
Plasmodium falciparum [5] = assay: In vitro inhibition chloroquine-resistant Plasmodium falciparum K1; format: functional, organism-based; outline: as §1

Compound	pIC50 (Plasmodium falciparum [1])	Resistance index [2]	Resistance index [3]	pIC50 (Plasmodium falciparum [4])	pIC50 (Plasmodium falciparum [5])
CCN(CC)CCCC(C)Nc1ccnc2ccc(NC(=O)CCCCCCCCC(=O)Nc3ccc4nccc(NC(C)CCCN(CC)CC)c4c3)cc12 (stereo not given)	5.24	1.5	0.7	5.42	5.08
CCN(CC)CCCC(C)Nc1ccnc2c(NC(=O)CCCCCCCCC(=O)Nc3cccc4c(NC(C)CCCN(CC)CC)ccnc34)cccc12 (stereo not given)	6.59	1.1	1.2	6.51	6.54
CCN(CC)CCCC(C)Nc1ccnc2c(NC(=O)C(=O)Nc3cccc4c(NC(C)CCCN(CC)CC)ccnc34)cccc12 (stereo not given)	5.89	1.7	1.4	5.72	5.64
CCN(CC)CCCC(C)Nc1ccnc2ccc(NC(=O)CCCCCCC(=O)Nc3ccc4nccc(NC(C)CCCN(CC)CC)c4c3)cc12 (stereo not given)	5.30	1.5	1	5.28	5.13
CCN(CC)CCCC(C)Nc1ccnc2ccc(NC(=O)C(=O)Nc3ccc4nccc(NC(C)CCCN(CC)CC)c4c3)cc12 (stereo not given)	5.59	0.8	0.7	5.74	5.66
CCN(CC)CCCC(C)Nc1ccnc2c(NC(=O)CCC(=O)Nc3cccc4c(NC(C)CCCN(CC)CC)ccnc34)cccc12 (stereo not given)	6.30	5	2.2	5.92	5.60
CCN(CC)CCCC(C)Nc1ccnc2c(NC(=O)CCCCC(=O)Nc3cccc4c(NC(C)CCCN(CC)CC)ccnc34)cccc12 (stereo not given)	6.89	1.8	0.9	6.92	6.64
CCN(CC)CCCC(C)Nc1ccnc2c(NC(=O)CCCCCCC(=O)Nc3cccc4c(NC(C)CCCN(CC)CC)ccnc34)cccc12 (stereo not given)	6.42	1.6	0.9	6.46	6.22
CCN(CC)CCCC(C)Nc1ccnc2ccc(NC(=O)CCCCC(=O)Nc3ccc4nccc(NC(C)CCCN(CC)CC)c4c3)cc12 (stereo not given)	5.02	1.7	1.1	4.99	4.80
